# Data taken from ChEMBL document CHEMBL1208661, “Synthesis, characterization, in vitro and molecular docking studies of new 2,5-dichloro thienyl substituted thiazole derivatives for antimicrobial properties” (2010).
# Calls of active or inactive are those of the source. The rule behind the calls is not given here.
# Experiments:
# Escherichia coli = experiment: Antibacterial activity against Escherichia coli after 24 hrs by disc diffusion method; type: functional
# Procedure, shortened: (§1)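 Paper discs (6.25 mm, Whatman No. 1) were dry-heat sterilized at 140 °C for 1 h. Test compounds were made up at different concentrations in dimethylformamide and loaded onto batches of 100 discs, using 1 ml holding 100 times the per-disc amount. Discs were placed in triplicate on nutrient agar seeded with fresh bacteria.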
# Pseudomonas aeruginosa = experiment: Antibacterial activity against Pseudomonas aeruginosa after 24 hrs by disc diffusion method; type: functional; procedure, shortened: as §1
# Aspergillus fumigatus [1] = experiment: Antifungal activity against Aspergillus fumigatus NCIM 902 at 10 ug/ml after 3 to 4 days by serial plate dilution method; type: functional, organism-based
# Procedure, shortened: (§2)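 Sabouraud agar was used (peptone, D-glucose and agar in water, pH 5.7). Plates were lawned with a saline spore suspension and dried at 37 °C for 1 h. Wells were punched in the agar and filled with compound in DMSO, with a DMSO solvent control. Plates were run in triplicate at 37 °C for 3–4 days.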
# Staphylococcus aureus = experiment: Antibacterial activity against Staphylococcus aureus Smith after 24 hrs by disc diffusion method; type: functional; procedure, shortened: as §1
# [2] = test system: Trichophyton mentagrophytes; experiment: Antifungal activity against recultured Trichophyton mentagrophytes after 3 to 4 days by serial plate dilution method; type: functional; procedure, shortened: as §2
# Klebsiella pneumoniae = experiment: Antibacterial activity against Klebsiella pneumoniae after 24 hrs by disc diffusion method; type: functional; procedure, shortened: as §1
# Talaromyces marneffei [3] = experiment: Antifungal activity against recultured Penicillium marneffei after 3 to 4 days by serial plate dilution method; type: functional; procedure, shortened: as §2
# Aspergillus flavus [4] = experiment: Antifungal activity against Aspergillus flavus NCIM 524 after 3 to 4 days by serial plate dilution method; type: functional; procedure, shortened: as §2
# Aspergillus fumigatus [5] = experiment: Antifungal activity against Aspergillus fumigatus NCIM 902 after 3 to 4 days by serial plate dilution method; type: functional; procedure, shortened: as §2
# Aspergillus flavus [6] = experiment: Antifungal activity against Aspergillus flavus NCIM 524 at 10 ug/ml after 3 to 4 days by serial plate dilution method; type: functional, organism-based; procedure, shortened: as §2
# Talaromyces marneffei [7] = experiment: Antifungal activity against recultured Penicillium marneffei at 10 ug/ml after 3 to 4 days by serial plate dilution method; type: functional, organism-based; procedure, shortened: as §2
# [8] = test system: Trichophyton mentagrophytes; experiment: Antifungal activity against recultured Trichophyton mentagrophytes at 10 ug/ml after 3 to 4 days by serial plate dilution method; type: functional, organism-based; procedure, shortened: as §2
SMILES,MIC (Escherichia coli),MIC (Pseudomonas aeruginosa),MIC (Aspergillus fumigatus [1]),MIC (Staphylococcus aureus) [µg/mL],MIC [2] [µg/mL],MIC (Klebsiella pneumoniae),MIC (Talaromyces marneffei [3]) [µg/mL],MIC (Aspergillus flavus [4]) [µg/mL],MIC (Aspergillus fumigatus [5]) [µg/mL],MIC (Aspergillus flavus [6]),MIC (Talaromyces marneffei [7]),MIC [8]
CC1(C)S[C@@H]2[C@H](NC(=O)[C@H](N)c3ccccc3)C(=O)N2[C@H]1C(=O)O [AMPICILLIN],< 6.25 µg/mL,< 6.25 µg/mL,–,< 6.25,–,< 6.25 µg/mL,–,–,–,–,–,–
Nc1nc(-c2cc(Cl)sc2Cl)cs1,6.25 µg/mL,12.5 µg/mL,–,6.25,12.5,12.5 µg/mL,12.5,6.25,6.25,–,–,–
Clc1cc(-c2csc(-c3cccc4cccnc34)n2)c(Cl)s1,12.5 µg/mL,12.5 µg/mL,–,6.25,6.25,6.25 µg/mL,6.25,6.25,12.5,–,–,–
Clc1cc(-c2csc(-c3cccnc3)n2)c(Cl)s1,inactive,100 µg/mL,inactive,100,–,inactive,–,–,–,inactive,inactive,inactive
C[C@@H]1[C@H](O)[C@@H](C)/C=C/C=C/C=C/C=C/C=C/C=C/C=C/[C@H](O[C@@H]2O[C@H](C)[C@@H](O)[C@H](N)[C@@H]2O)C[C@@H]2O[C@](O)(C[C@@H](O)C[C@@H](O)[C@H](O)CC[C@@H](O)C[C@@H](O)CC(=O)O[C@H]1C)C[C@H](O)[C@H]2C(=O)O [AMPHOTERICIN B],–,–,–,–,< 6.25,–,< 6.25,< 6.25,< 6.25,–,–,–

# Further lines, results first:
MIC (Escherichia coli),MIC (Pseudomonas aeruginosa),MIC (Aspergillus fumigatus [1]),MIC (Staphylococcus aureus) [µg/mL],MIC [2] [µg/mL],MIC (Klebsiella pneumoniae),MIC (Talaromyces marneffei [3]) [µg/mL],MIC (Aspergillus flavus [4]) [µg/mL],MIC (Aspergillus fumigatus [5]) [µg/mL],MIC (Aspergillus flavus [6]),MIC (Talaromyces marneffei [7]),MIC [8],SMILES
6.25 µg/mL,12.5 µg/mL,inactive,6.25,12.5,100 µg/mL,12.5,100,–,–,–,–,COc1ccccc1-c1nc(-c2cc(Cl)sc2Cl)cs1
inactive,inactive,inactive,100,–,inactive,–,–,–,inactive,inactive,inactive,Fc1ccccc1-c1nc(-c2cc(Cl)sc2Cl)cs1
